In ChEMBL document CHEMBL1159370, “A novel NO-production-inhibiting triterpene and cytotoxicity of known alkaloids from Euonymus laxiflorus” (J Nat Prod, 2003):
Values after ≈ are worked out from the molar mass of the structure shown.

How the values were obtained:
KB = test: Cytotoxicity against human KB cells; type: functional; conditions: read-out: ED50 (the source's name)
COLO 205 = test: Cytotoxicity against human COLO205 cells; type: functional; conditions: read-out: ED50 (the source's name)
RAW264.7 [1] = test: Inhibition of LPS/IFN-gamma-induced nitrite accumulation in mouse RAW264.7 cells by Griess reagent assay; type: functional, cell-based
Procedure, shortened: (§1)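 RAW 264.7 cells were grown in DMEM with 10% heat-inactivated FCS at 37 °C under 5% CO2. Compound (DMSO vehicle, 0.02–0.5%) was added together with LPS (1 µg/mL) plus IFN-γ (50 U/mL) for 24 h. Medium nitrite was measured with Griess reagent (1% sulfanilamide, 0.1% naphthylenediamine, 5% phosphoric acid) at OD550 against sodium nitrite standards. Data are mean ± SEM of six experiments, each in triplicate.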

RAW264.7 [2] = test: Inhibition of LPS/IFN-gamma-induced nitrite accumulation in mouse RAW264.7 cells at 0.2 mg/ml by Griess reagent assay; type: functional; procedure, shortened: as §1
[3] = Cytotoxicity against mouse RAW264.7 cells assessed as cell viability by MTT reduction assay; type: cell-based; conditions: read-out: Activity
Procedure, shortened: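 Viability was read by MTT reduction in RAW 264.7 macrophages exposed for 24 h at 37 °C to LPS (1 µg/mL) plus IFN-γ (50 U/mL) with the compound. Results are expressed relative to unstimulated basal control cells. Data are mean ± SEM of six experiments, each in triplicate.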

| Structure (SMILES) | EC50 (KB) [µg/mL] | EC50 (COLO 205) [µg/mL] | IC50 (RAW264.7 [1]) [µg/mL] | inhibition at 200 µg/mL (RAW264.7 [2]) [%] | viability [3] [%] |
| --- | --- | --- | --- | --- | --- |
| CC1(C)[C@@H](O)CC[C@]2(C)[C@H]3CC=C4[C@@H]5C[C@](C)(C(=O)O)C[C@H](O)[C@]5(C)CC[C@@]4(C)[C@]3(C)CC[C@@H]12 [MAYTENFOLIC ACID] | > 20 | > 20 | – | – | – |
| CC(=O)OC[C@]12[C@H](OC(C)=O)[C@H](OC(C)=O)[C@@H]3[C@@H](OC(C)=O)[C@@]14O[C@@]3(C)COC(=O)c1cccnc1C(C)C(C)C(=O)O[C@@H]([C@H](OC(C)=O)[C@@H]2OC(=O)c1ccccc1)[C@]4(C)O (some centres undefined) [MAYTEINE] | > 20 | > 20 | – | – | – |
| CO[C@H]1CC[C@]2(C)[C@H]3C(=O)C[C@@H]4C5=CC(C)(C)CC[C@]5(C)CC[C@@]4(C)[C@]3(C)CC[C@H]2C1(C)C [LAXIFOLONE A] | – | – | 120 (≈ 264 µM) | > 80 | > 95 |
| CC(=O)OC[C@]12[C@H](O)[C@@H](OC(C)=O)[C@@H]3[C@@H](OC(C)=O)[C@@]14O[C@@]3(C)COC(=O)c1cccnc1[C@@H](C)[C@H](C)C(=O)O[C@@H]([C@H](OC(=O)c1ccc(=O)n(C)c1)[C@@H]2O)[C@]4(C)O [EMARGINATINE E] | 1.7 (≈ 2.09 µM) | 4.1 (≈ 5.03 µM) | – | – | – |
| CC(=O)OC[C@]12[C@H](OC(C)=O)[C@H](OC(C)=O)[C@@H]3[C@@H](OC(=O)c4ccccc4)[C@@]14O[C@@]3(C)COC(=O)c1cccnc1C(C)C(C)C(=O)O[C@@H]([C@H](OC(C)=O)[C@@H]2OC(=O)c1ccccc1)[C@]4(C)O (some centres undefined) | > 20 | > 20 | – | – | – |
| C[C@H]1C(=O)CC[C@@H]2[C@]1(C)CC(=O)[C@H]1[C@@]2(C)CC[C@@]2(C)[C@@H]3CC(C)(C)CC[C@]3(C)CC[C@]12C [PUTRANJIVADIONE] | > 20 | > 20 | – | – | – |
| CC1(C)C(O)CC[C@]2(C)[C@H]3CC=C4[C@@H]5C[C@@]6(C)CC(OC6=O)[C@]5(C)CC[C@@]4(C)[C@]3(C)CC[C@@H]12 (some centres undefined) | > 20 | > 20 | – | – | – |
| CC1(C)CC[C@]2(C)CC[C@]3(C)C(=CC(=O)[C@@H]4[C@@]5(C)CCC(=O)C(C)(C)[C@@H]5CC[C@]43C)[C@@H]2C1 | > 20 | > 20 | – | – | – |
| CC(=O)OC[C@]12[C@H](OC(C)=O)[C@H](OC(C)=O)[C@@H]3[C@@H](OC(=O)c4ccccc4)[C@@]14O[C@@]3(C)COC(=O)c1cccnc1[C@@H](C)[C@H](C)C(=O)O[C@@H]([C@H](O)[C@@H]2OC(=O)c1ccccc1)[C@]4(C)O [EUOJAPONINE C] | > 20 | > 20 | – | – | – |
